# Measured values taken from ChEMBL document CHEMBL1123783, “Synthesis and anticonvulsant activity of analogues of 4-amino-N-(1-phenylethyl)benzamide” (J Med Chem, 1987).
# Columns and labels:
# Mus musculus [1] = assay: Compound was evaluated for anticonvulsant activity against maximal electric shock (MES) induced convulsions after 4 hr at a dose of 100 mg/kg; format: functional
# Mus musculus [2] = assay: Compound was evaluated for toxicity by rotarod assay method after 30 minutes at a dose of 100 mg/kg; format: organism-based; parameters: dose 100 mg/kg; details: in vivo, 0.5 h
# Method in brief: (§1)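 Male Carworth Farms number-one mice received test compound intraperitoneally in 30% polyethylene glycol 400 at 30, 100 and 300 mg/kg, with 600 mg/kg in some cases. Neurological deficit was read at 30 min or 4 h after dosing on a 1-in.-diameter knurled plastic rod turning at 6 rpm. Toxicity was scored as failure to stay on the rod for 1 min.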
# [3] = Compound was evaluated for anticonvulsant activity by rotarod procedure; format: ADME, organism-based; details: mouse, in vivo
# Method in brief: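 Male Carworth Farms mice were dosed ip in 30% PEG 400 and then placed on a knurled plastic rod 1 in. in diameter, rotating at 6 rpm. Neurotoxicity was failure to stay on the rod for 1 min. TD50 was derived graphically.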
# Mus musculus [4] = assay: Compound was evaluated for toxicity by rotarod assay method after 4 hr at a dose of 100 mg/kg; format: organism-based; parameters: dose 100 mg/kg; details: in vivo; method in brief: as §1
# Mus musculus [5] = assay: Compound was evaluated for anticonvulsant activity against subcutaneous pentylenetetrazole-induced convulsions after 4 hr; D indicates no activity at 100 mg/kg; format: functional, organism-based; parameters: dose 100 mg/kg
# Method in brief: (§2)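 Male Carworth Farms number-one mice were dosed ip in 30% PEG 400, at 30, 100 or 300 mg/kg (sometimes 600 mg/kg). Pentylenetetrazole, 85 mg/kg as a 0.5% solution, was injected subcutaneously in the posterior midline. Protection meant no episode of clonic spasms lasting at least 5 s during a 30-min observation period.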
# Mus musculus [6] = organism: Mus musculus; assay: Compound was evaluated for anticonvulsant activity against maximal electric shock induced seizures; format: functional
# Method in brief: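 Male Carworth Farms number-one mice received the compound ip in 30% polyethylene glycol 400 before maximal electroshock testing, at several dose levels. The median effective dose (ED50) was obtained by the graphical method.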
# [7] = Protective index is the ratio of TD50 to ED50; format: ADME; details: for selectivity ratio: read-out: Protective index
# Method in brief: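 Protective index was calculated as rotorod TD50 divided by anti-MES ED50. Both were graphical median doses from ip dosing in 30% PEG 400 in male Carworth Farms mice.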
# Mus musculus [8] = assay: Compound was evaluated for anticonvulsant activity against subcutaneous pentylenetetrazole-induced convulsions after 30 minutes; D indicates no activity at 100 mg/kg; format: functional, organism-based; parameters: dose 100 mg/kg; method in brief: as §2
# Mus musculus [9] = assay: Compound was evaluated for anticonvulsant activity against maximal electric shock (MES) induced convulsions after 30 minutes at a dose of 30 mg/kg; format: functional
# Mus musculus [10] = assay: Compound was evaluated for toxicity by rotarod assay method after 30 minutes; C indicates no activity at 300 mg/kg.; format: organism-based; parameters: dose 300 mg/kg; details: in vivo, 0.5 h; method in brief: as §1
# Mus musculus [11] = assay: Compound was evaluated for anticonvulsant activity against subcutaneous pentylenetetrazole-induced convulsions after 30 minutes; C indicates no activity at 300 mg/kg.; format: functional, organism-based; parameters: dose 300 mg/kg; method in brief: as §2
# Mus musculus [12] = assay: Compound was evaluated for anticonvulsant activity against subcutaneous pentylenetetrazole-induced convulsions after 4 hr at a dose of 100 mg/kg; format: functional; method in brief: as §2
# Mus musculus [13] = assay: Compound was evaluated for toxicity by rotarod assay method after 4 hr; C indicates no activity at 300 mg/kg.; format: organism-based; parameters: dose 300 mg/kg; details: in vivo; method in brief: as §1
# Mus musculus [14] = assay: Compound was evaluated for anticonvulsant activity against maximal electric shock (MES) induced convulsions after 4 hr; C indicates no activity at 300 mg/kg.; format: functional, organism-based; parameters: dose 300 mg/kg
# Mus musculus [15] = assay: Compound was evaluated for anticonvulsant activity against maximal electric shock (MES) induced convulsions after 30 minutes; C indicates no activity at 300 mg/kg.; format: functional, organism-based; parameters: dose 300 mg/kg
# Mus musculus [16] = assay: Compound was evaluated for anticonvulsant activity against subcutaneous pentylenetetrazole-induced convulsions after 30 minutes;C is inactive at 300 mg/kg.; format: functional, organism-based; parameters: dose 300 mg/kg; method in brief: as §2
# Mus musculus [17] = assay: Compound was evaluated for toxicity by rotarod assay method after 30 minutes; C is inactive at 300 mg/kg.; format: organism-based; parameters: dose 300 mg/kg; details: in vivo, 0.5 h; method in brief: as §1
# Mus musculus [18] = assay: Compound was evaluated for toxicity by rotarod assay method after 4 hr; C is inactive at 300 mg/kg.; format: organism-based; parameters: dose 300 mg/kg; details: in vivo; method in brief: as §1
# Mus musculus [19] = assay: Compound was evaluated for anticonvulsant activity against maximal electric shock (MES) induced convulsions after 30 minutes;C is inactive at 300 mg/kg.; format: functional, organism-based; parameters: dose 300 mg/kg
# Mus musculus [20] = assay: Compound was evaluated for anticonvulsant activity against maximal electric shock (MES) induced convulsions after 4 hr; C is inactive at 300 mg/kg.; format: functional, organism-based; parameters: dose 300 mg/kg
# Mus musculus [21] = assay: Compound was evaluated for anticonvulsant activity against subcutaneous pentylenetetrazole-induced convulsions after 4 hr; C is inactive at 300 mg/kg.; format: functional, organism-based; parameters: dose 300 mg/kg; method in brief: as §2
# Mus musculus [22] = assay: Compound was evaluated for anticonvulsant activity against subcutaneous pentylenetetrazole-induced convulsions after 30 minutes at a dose of 300 mg/kg; format: functional; method in brief: as §2
# Mus musculus [23] = assay: Compound was evaluated for toxicity by rotarod assay method after 30 minutes at a dose of 300 mg/kg; format: organism-based; parameters: dose 300 mg/kg; details: in vivo, 0.5 h; method in brief: as §1
# Mus musculus [24] = assay: Compound was evaluated for anticonvulsant activity against subcutaneous pentylenetetrazole-induced convulsions; format: functional; details: sc; method in brief: as §2
# Mus musculus [25] = assay: Compound was evaluated for anticonvulsant activity against subcutaneous pentylenetetrazole-induced convulsions after 4 hr; C indicates no activity at 300 mg/kg.; format: functional, organism-based; parameters: dose 300 mg/kg; method in brief: as §2
# Mus musculus [26] = assay: Compound was evaluated for anticonvulsant activity against maximal electric shock (MES) induced convulsions after 4 hr at a dose of 300 mg/kg; format: functional
# Mus musculus [27] = assay: Compound was evaluated for anticonvulsant activity against maximal electric shock (MES) induced convulsions after 30 minutes at a dose of 100 mg/kg; format: functional
# Mus musculus [28] = assay: Compound was evaluated for anticonvulsant activity against subcutaneous pentylenetetrazole-induced convulsions after 4 hr at a dose of 300 mg/kg; format: functional; method in brief: as §2
# Mus musculus [29] = assay: Compound was evaluated for anticonvulsant activity against maximal electric shock (MES) induced convulsions after 30 minutes at a dose of 300 mg/kg; format: functional
# Mus musculus [30] = assay: Compound was evaluated for toxicity by rotarod assay method after 4 hr at a dose of 300 mg/kg; format: organism-based; parameters: dose 300 mg/kg; details: in vivo; method in brief: as §1
# Mus musculus [31] = assay: Compound was evaluated for anticonvulsant activity against subcutaneous pentylenetetrazole-induced convulsions after 30 minutes;C indicates no activity at 300 mg/kg.; format: functional, organism-based; parameters: dose 300 mg/kg; method in brief: as §2
# Mus musculus [32] = assay: Compound was evaluated for anticonvulsant activity against subcutaneous pentylenetetrazole-induced convulsions after 4 hr; E indicates no activity at 30 mg/kg.; format: functional, organism-based; parameters: dose 30 mg/kg; method in brief: as §2
# Mus musculus [33] = assay: Compound was evaluated for anticonvulsant activity against subcutaneous pentylenetetrazole-induced convulsions after 30 minutes; E indicates no activity at 30 mg/kg.; format: functional, organism-based; parameters: dose 30 mg/kg; method in brief: as §2
# Mus musculus [34] = assay: Compound was evaluated for anticonvulsant activity against maximal electric shock (MES) induced convulsions after 4 hr; E indicates no activity at 30 mg/kg.; format: functional, organism-based; parameters: dose 30 mg/kg
# Mus musculus [35] = assay: Compound was evaluated for toxicity by rotarod assay method after 4 hr; E indicates no activity at 30 mg/kg.; format: organism-based; parameters: dose 30 mg/kg; details: in vivo; method in brief: as §1
structure (smiles),measurement,setting,value
CNCc1ccc(C(=O)NC(C)c2ccccc2)cc1 (centres undefined),Activity,Mus musculus [1],3
same,Toxicity,Mus musculus [2],3
same,TD50,[3],22.4 mg/kg
same,Toxicity,Mus musculus [4],3
same,Activity,Mus musculus [5],No activity at 100 mg/kg
same,ED50,Mus musculus [6],13.5 mg/kg
same,selectivity ratio,[7],1.66
same,Activity,Mus musculus [8],No activity at 100 mg/kg
same,Activity,Mus musculus [9],4
COc1ccc(C(C)NC(=O)c2ccc(N)cc2)cc1 (centres undefined),Toxicity,Mus musculus [10],No activity at 300 mg/kg
same,Activity,Mus musculus [11],No activity at 300 mg/kg
same,Activity,Mus musculus [12],3
same,Toxicity,Mus musculus [13],No activity at 300 mg/kg
same,Activity,Mus musculus [14],No activity at 300 mg/kg
same,Activity,Mus musculus [15],No activity at 300 mg/kg
CC(NC(=O)c1ccc(N(C)C)cc1)c1ccccc1 (centres undefined),Activity,Mus musculus [16],No activity at 300 mg/kg
same,Toxicity,Mus musculus [17],No activity at 300 mg/kg
same,Toxicity,Mus musculus [18],No activity at 300 mg/kg
same,Activity,Mus musculus [19],No activity at 300 mg/kg
same,Activity,Mus musculus [20],No activity at 300 mg/kg
same,Activity,Mus musculus [21],No activity at 300 mg/kg
CC(NC(=O)c1ccccc1)c1ccc(N)cc1 (centres undefined),Activity,Mus musculus [22],2
same,TD50,[3],190 mg/kg
same,Toxicity,Mus musculus [23],2
same,ED50,Mus musculus [6],68.2 mg/kg
same,ED50,Mus musculus [24],126 mg/kg
same,Activity,Mus musculus [25],No activity at 300 mg/kg
same,Activity,Mus musculus [26],2
same,Protective index,[7],1.51
same,selectivity ratio,[7],2.79
same,Toxicity,Mus musculus [13],No activity at 300 mg/kg
same,Activity,Mus musculus [27],3
CNc1ccc(C(=O)NC(C)c2ccccc2)cc1 (centres undefined),Activity,Mus musculus [22],2
same,Activity,Mus musculus [28],2
same,Toxicity,Mus musculus [10],No activity at 300 mg/kg
same,Activity,Mus musculus [26],2
same,Toxicity,Mus musculus [13],No activity at 300 mg/kg
same,Activity,Mus musculus [27],3
CC(NCc1ccc(N)cc1)c1ccccc1 (centres undefined),Toxicity,Mus musculus [2],3
same,TD50,[3],15.5 mg/kg
same,ED50,Mus musculus [6],11.1 mg/kg
same,Activity,Mus musculus [25],No activity at 300 mg/kg
same,Activity,Mus musculus [11],No activity at 300 mg/kg
same,selectivity ratio,[7],1.4
same,Toxicity,Mus musculus [13],No activity at 300 mg/kg
same,Activity,Mus musculus [14],No activity at 300 mg/kg
same,Activity,Mus musculus [9],4
CC(=O)Nc1ccc(C(=O)NC(C)c2ccccc2)cc1 (centres undefined),Activity,Mus musculus [16],No activity at 300 mg/kg
same,Toxicity,Mus musculus [17],No activity at 300 mg/kg
same,Toxicity,Mus musculus [18],No activity at 300 mg/kg
same,Activity,Mus musculus [19],No activity at 300 mg/kg
same,Activity,Mus musculus [20],No activity at 300 mg/kg
same,Activity,Mus musculus [21],No activity at 300 mg/kg
CC(NC(=O)c1ccc(N)cc1)c1ccc(F)cc1 (centres undefined),Activity,Mus musculus [1],3
same,Activity,Mus musculus [29],2
same,Toxicity,Mus musculus [30],2
same,Activity,Mus musculus [31],No activity at 300 mg/kg
same,Toxicity,Mus musculus [10],No activity at 300 mg/kg
same,Activity,Mus musculus [25],No activity at 300 mg/kg
CC(NC(=O)c1ccc(CN(C)C)cc1)c1ccccc1 (centres undefined),Activity,Mus musculus [32],No activity at 30 mg/kg
same,Toxicity,Mus musculus [2],3
same,Activity,Mus musculus [33],No activity at 30 mg/kg
same,TD50,[3],34.3 mg/kg
same,Activity,Mus musculus [34],No activity at 30 mg/kg
same,ED50,Mus musculus [6],13 mg/kg
same,Toxicity,Mus musculus [35],No activity at 30 mg/kg
same,selectivity ratio,[7],2.63
same,Activity,Mus musculus [9],4
CC(NC(=O)c1ccc(N)cc1)c1ccc(Cl)cc1 (centres undefined),Activity,Mus musculus [29],2
same,Activity,Mus musculus [22],2
same,Activity,Mus musculus [28],2
same,Toxicity,Mus musculus [10],No activity at 300 mg/kg
same,Toxicity,Mus musculus [13],No activity at 300 mg/kg
same,Activity,Mus musculus [14],No activity at 300 mg/kg
